Results gathered from unrelated publications.
Lines come from different studies, so protocols differ.
Target: Sodium-dependent dopamine transporter (SLC6A3, Homo sapiens, UniProt Q01959)

Structure (SMILES)	assay	system	conditions	inhibition [%]
CC(C)Cn1cnc2c(N)nc3ccccc3c21	ligand displacement, radioligand		10 µM	25
Clc1ccc2c(C3CCN(CCc4c[nH]c5ccccc45)CC3)c[nH]c2c1	ligand displacement, radioligand		10 µM	96
CCCCCCCCCCCC(=O)OC[C@@H](COP(=O)(O)OCCNC(=O)c1ccc(Cn2c(=O)[nH]c3c(N)nc(OCCOC)nc32)cc1)OC(=O)CCCCCCCCCCC	ligand displacement, radioligand		10 µM	64
CC(C)N1CCC[C@H]1CNC(=O)c1cn(C2CCCC2)c(=O)c2c1c1ccccc1n2C	ligand displacement, radioligand		10 µM	42
COc1ccc(S(=O)(=O)N2CCCCC2)cc1C	ligand displacement, radioligand		10 µM	< 30
Cc1cc2c(-c3ccco3)cnc(N[C@H]3CCN(C)C[C@@H]3C(=O)NC3CCCCC3)c2[nH]c1=O	cell-free assay		10 µM	8.66
CCN(CC)CCCC[C@H](NC(=O)[C@H](CC(C)C)NC(=O)[C@H](C)NC(=O)[C@H](Cc1ccccc1)NC(=O)c1ccc(C(C)(C)C)cc1)C(=O)N[C@@H](CO)C(=O)OC	ligand displacement, radioligand		10 µM	7
COCc1c(-c2cc3cc(C)cc(OC)c3s2)c2c(N)ncnn2c1CN1CCNC(=O)C1	ligand displacement, radioligand		10 µM	35
Fc1ccc(C(OCCN2CCN(CCCc3ccccc3)CC2)c2ccc(F)cc2)cc1	transporter uptake, inhibitor	HEK293	1 µM	98
CN1CCN(c2ccnc(NCCc3ccccc3)n2)CC1	cell-free assay		10 µM	98
CN(CCN1CCC(OC(=O)Nc2ccccc2-c2ccccc2)CC1)C(=O)c1ccc(CN2CCC(C(N)=O)CC2)cc1	ligand displacement, radioligand		1 µM	-4
